Compounds with a hit are over-represented: about 3% of the library has one in this group of screens.
Beta2AR agonist – activates human beta-2 adrenergic receptor causing internalization | AID 504454 | actives 0.43% (n = 340,000) | P07550 | Am2.2-beta2AR cells, FAP receptor internalization, flow cytometry | response, % (test concentration not listed);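 active means response above a set limit, near 3 SD of response in nonfluorescent compounds, cut at about 42% in these data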
ABHD5 PLIN5 PPI – ABHD5-PLIN5 protein interaction inhibition; Q00G26+Q8WTS1; Split G. princeps luciferase complementation, luminescence, 4 h; inhibition, % at 4 µM; actives 0.78% (n = 360,000); AID 602281;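 active means inhibition above the mean inhibition across every tested compound plus 3 SD, cut at about 22% in these data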
Target sequence (Q00G26 whole entry, looked up): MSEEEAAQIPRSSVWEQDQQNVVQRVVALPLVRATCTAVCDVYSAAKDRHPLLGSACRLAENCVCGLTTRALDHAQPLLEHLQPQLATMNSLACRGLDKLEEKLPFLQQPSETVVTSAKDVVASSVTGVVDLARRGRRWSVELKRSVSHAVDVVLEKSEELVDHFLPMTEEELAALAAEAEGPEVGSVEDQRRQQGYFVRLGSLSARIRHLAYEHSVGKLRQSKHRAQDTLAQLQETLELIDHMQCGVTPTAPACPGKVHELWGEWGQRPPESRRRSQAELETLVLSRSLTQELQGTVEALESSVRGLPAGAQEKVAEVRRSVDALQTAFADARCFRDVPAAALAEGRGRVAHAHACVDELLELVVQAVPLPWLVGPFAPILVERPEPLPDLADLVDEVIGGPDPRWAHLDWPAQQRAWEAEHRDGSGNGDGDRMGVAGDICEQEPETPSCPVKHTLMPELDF
Target sequence (Q8WTS1 whole entry, looked up): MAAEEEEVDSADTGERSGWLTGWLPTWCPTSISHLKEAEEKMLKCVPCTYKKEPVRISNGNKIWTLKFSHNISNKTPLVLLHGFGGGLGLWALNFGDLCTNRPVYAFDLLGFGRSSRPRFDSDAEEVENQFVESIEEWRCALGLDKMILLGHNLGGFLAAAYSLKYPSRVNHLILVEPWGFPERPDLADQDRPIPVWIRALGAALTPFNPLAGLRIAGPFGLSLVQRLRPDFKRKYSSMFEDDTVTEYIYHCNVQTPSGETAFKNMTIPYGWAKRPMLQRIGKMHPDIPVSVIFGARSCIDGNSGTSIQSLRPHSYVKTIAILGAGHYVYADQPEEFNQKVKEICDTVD
PfGluPho inh – PfG6PD (Plasmodium falciparum) enzyme inhibition; PfGluPho enzyme, NADPH resazurin-diaphorase fluorescence; AID 504690; actives 0.78% (n = 350,000); inhibition, % at 20 µM;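 active means inhibition reaching at least a set limit at 20 µM in the primary screen, cut at about 59% in these data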
MC4R ag barr – activates human MC4R beta-arrestin recruitment. P32245. U2OS MC4R beta-arrestin complementation, luminescence; percent of melanotan II response, DMSO zero. activation, % at 8.9 µM. actives 0.98% (n = 360,000);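 active means activation above a per-plate cutoff, the mean activation of sample wells on that plate plus 3 SD, cut at about 8% in these data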
MC4R antag cAMP – blocks human MC4R cAMP signaling; AID 540295; inhibition, % at 6.5 µM; P32245; actives 0.48% (n = 360,000); MC4R-expressing cells, MTII-stimulated cAMP, LANCE TR-FRET;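 active means inhibition above its plate's cutoff, the mean of tested wells on that plate plus 3 SD, cut at about 29% in these data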
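System: U2OS cells stably expressing human melanocortin 4 receptor (MC4R). Reagent: Melanotan II challenge after compound preincubation. Doses: 6.5 µM. Times: 30-min compound, 1-h challenge, 1-h detection, room temperature. Measured by: TR-FRET with Eu-cAMP and labeled anti-cAMP, 671 nm. Replicates: singlicate.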
U2OS cAMP counter – nonselective cAMP signaling inhibitor, MC4R antagonist counter-screen. inhibition, % at 6.5 µM. actives 26% (n = 1,600). shares compounds with MC4R antag cAMP. parental U2OS, forskolin cAMP, LANCE TR-FRET;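 active means mean inhibition over triplicates above the low-control well mean plus 3 SD, set per campaign, cut at about 13% in these data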;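 further: signal is single emission at 671 nm which falls as cellular cAMP rises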
MC4R antag conf – human MC4R cAMP antagonism confirmation | shares compounds with MC4R antag cAMP | MC4R-expressing cells, MTII-stimulated cAMP, TR-FRET | inhibition, % at 6.5 µM | actives 27% (n = 1,600) | AID 602195; in the data active means inhibition above about 29%
Numbers stand for hits; . = inactive; / = not tested or not shown.

SMILES | Beta2AR agonist | ABHD5 PLIN5 PPI | PfGluPho inh | MC4R ag barr | MC4R antag cAMP | U2OS cAMP counter | MC4R antag conf
OCCN1CCN(c2cc(-c3ccccc3)c3ccccc3n2)CC1 | . | . | . | . | 41 | . | .
O=C(/C=C/c1ccc(-c2ccccc2[N+](=O)[O-])o1)c1ccccc1 | . | . | . | . | 30 | . | .
COC(CNC(=O)C(=O)Nc1cc2c3c(c1)CCN3C(=O)CC2)OC | . | . | . | . | . | / | /
CCCCNc1c(-c2cccc(-c3ccc(OC)cc3)c2)nc2ccc(C)cn12 | 49 | . | . | . | 40 | 15 | 41
Cc1ccccc1NC(=O)Cc1nc(COC(=O)c2ccc(NC(N)=O)cc2)cs1 | . | . | . | . | . | / | /
C#CCOCCOCCOCCNc1nc(N2CCN(C(=O)Cn3cc(CCO)nn3)CC2)nc(N2CCN(C(=O)[C@H](C(C)C)n3cc(CCO)nn3)CC2)n1 | . | . | . | . | . | / | /
COc1ccc(CCNC(=O)CCNC(=O)c2ccc([N+](=O)[O-])cc2)cc1 | . | . | . | . | . | / | /
Cc1ccc(CC(=O)N2CCN(c3cccc(C(F)(F)F)c3)CC2)cc1 | . | . | . | . | 33 | . | .
COc1cccc(-c2ccc(C#N)c(OC(=O)c3ccc(Cl)cc3)n2)c1 | . | . | . | . | . | / | /
CCOc1cc(/C=C\c2nc(O)c([N+](=O)[O-])c(=O)[nH]2)ccc1OC(C)C | . | . | . | . | . | / | /
Cc1ccc(C2Nc3ccccc3C(=O)N2CCCN2CCOCC2)cc1 (configuration not stated) | . | . | . | . | . | / | /
CCOC(=O)C1(Cc2cccc(F)c2)CCN(Cc2cnn(CC)c2)CC1 | . | . | . | . | 29 | . | .
CCOC(=O)c1c(C)[nH]c(C)c1C(=O)COC(=O)c1cc(OC)c(OC)cc1OC | . | . | . | . | 32 | . | .
CCCCNc1c(-c2ccc(OC)c(SC3CCCCC3)c2)nc2cnccn12 | . | . | . | . | 32 | . | .
COc1ccc(O)c(C2=Nc3ccccc3N=C(c3ccco3)C2)c1 | . | . | . | . | . | / | /
Cc1cc(C)nc(Nc2n[nH]c(COc3ccccc3)n2)n1 | . | . | . | . | . | / | /
CCc1ccc(N(CC(=O)NC2CCCC2)C(=O)CCC(=O)Nc2ccccn2)cc1 | . | . | . | . | . | / | /
CSCc1ccc(C(=O)Nc2ccc(C(N)=O)cc2)cc1 | . | . | . | . | 31 | . | .
C[C@H](O)C#Cc1ccc2c(c1)O[C@@H](CN(C)Cc1ccc(-c3ccccc3)cc1)[C@H](C)CN([C@@H](C)CO)S2(=O)=O | / | . | . | . | 39 | . | 29
COc1cccc(NS(=O)(=O)c2ccc3[nH]cc(C(=O)NCCC(C)C)c(=O)c3c2)c1 | . | . | . | . | 29 | . | .
Oc1ccc(C(c2nnnn2CCc2ccccc2)N2CCN(c3nc4ccccc4s3)CC2)cc1 (configuration not stated) | . | . | . | . | 31 | . | .
Cc1noc(C)c1COC(=O)c1cnc(Cl)c(Cl)c1 | . | . | . | . | 29.6 | . | 32.7
CC(C)(C)NC(=O)NC(=O)COC(=O)CNC(=O)c1cc(Cl)cc([N+](=O)[O-])c1 | . | . | . | . | 30 | . | .
Oc1cc(Nc2ccccc2)cc2cccnc12 | . | . | . | . | . | / | /
CC(=O)c1cccc(NC(=O)c2ccccc2N(Cc2ccccc2)S(C)(=O)=O)c1 | . | . | . | . | . | / | /
SMILES | Beta2AR agonist | ABHD5 PLIN5 PPI | PfGluPho inh | MC4R ag barr | MC4R antag cAMP | U2OS cAMP counter | MC4R antag conf
CCC1CCCCN1S(=O)(=O)c1ccc(NC(=O)c2ccncc2)cc1 (configuration not stated) | . | . | . | . | . | / | /
CC1CCCN(C(=O)C2CCN(S(=O)(=O)c3ccc4c(c3)CC(C)N4C(=O)C3CC3)CC2)C1 (configuration not stated) | . | . | . | . | . | / | /
CS(=O)(=O)c1ccc(Cl)c(NC(=O)COC(=O)CNC(=O)c2ccc(Br)o2)c1 | . | . | . | . | 32 | . | .
CCOC(=O)c1c(NC(=S)Nc2ccccc2)sc2c1CC(C)(C)SC2 | . | . | . | . | 35 | . | .
CCOc1ccc(-n2nc3c(=S)[nH]nc(C)c3c2C)cc1 | . | . | . | . | 92 | 55 | 107
S=c1nc[nH]c2c1[nH]c1ccccc12 | . | . | . | . | 49 | . | .
CC1(C)Cc2c(sc3[nH]c(=S)n(Cc4ccco4)c(=O)c23)CO1 | . | . | . | . | 34 | . | .
Cn1c2ccccc2c(=O)c2ccc(C#Cc3ccc(N)cc3)cc21 | . | . | . | . | . | / | /
CCOC(=O)c1cnc2ccc(C)cc2c1NCCO | . | . | . | . | . | / | /
C/C(=N/NC(=O)CN(c1ccccc1)S(=O)(=O)c1ccccc1)c1ccccc1O | . | . | . | . | 30 | . | .
Cc1cc(Oc2ccc(C)c(Cl)c2)nc(SCC(=O)c2ccccc2)n1 | . | . | . | . | 45 | 23 | 47
Cc1ccc(N2C(=O)c3cccc([N+](=O)[O-])c3C2=O)cc1C | . | . | . | . | 42.5 | 22.9 | 45.4
COc1ccccc1C(=O)Nc1ccc2ccccc2c1 | . | . | . | . | . | / | /
CCCCNC(=O)C(NC(=O)c1cccc(C(F)(F)F)c1)C(=O)c1ccccc1 (configuration not stated) | / | . | / | / | / | / | /
Cc1cc(C)cc(C(N)=Nc2cccc(C#N)c2)c1 | . | . | . | . | . | / | /
COC(=O)c1cc(S(=O)(=O)n2nc(C)c(Br)c2C)c(Cl)cc1Cl | . | . | . | . | 30 | . | .
O=C1Nc2ccccc2Nc2ncccc21 | . | . | . | . | . | / | /
Cc1ccc(C)c(NC(=O)CCC(=O)N/N=C/c2ccc3c(c2)OCO3)c1 | . | . | . | . | 31 | . | .
CC(=O)Nc1cccc(C(=O)OC(C)C(=O)N2CCc3ccccc32)c1 (configuration not stated) | . | . | . | . | . | / | /
COc1cccc(C(C(=O)NC(C)(C)C)N(Cc2ccc(F)cc2)C(=O)CCC(=O)Nc2cc(C)on2)c1OC (configuration not stated) | . | . | . | . | 30 | . | .
COc1cc(C2NCC(c3ccc(Cl)cc3Cl)c3c2[nH]c2ccccc32)cc(OC)c1OC (configuration not stated) | . | . | . | . | 36.0 | . | .
COc1cccc(NC(=O)CCN2C(=O)c3cccc([N+](=O)[O-])c3C2=O)c1 | . | . | . | . | 37 | 15 | 34
NS(=O)(=O)c1ccc(CNC(=O)Cc2ccsc2)cc1 | . | . | . | . | . | / | /
